Reference: ChEMBL document CHEMBL1121929, “[(3-aryl-1,2-benzisoxazol-6-yl)oxy]acetic acids. A new diuretic series” (1982)

Tests used:
[1] = system: Canis familiaris; test: Diuretic activity was measured after oral administration in conscious water loaded dogs at 20 mg/kg after 1 hr; format: functional, Canis lupus familiaris, Urine
Procedure, shortened: (§1)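 Male mongrel dogs (20–25 kg) were given 20 mL/kg tap water by gavage about 15 h before drug, with water ad libitum overnight. On the test day they received 4 mL/kg tap water hourly for 7 h, and the bladder was emptied at each interval. Drug was gavaged in the 4 mL/kg water load after the third urine sample, with Tween 80 added when it was poorly soluble. Urinary Na+ was measured by flame photometry as the mean excretory rate (μequiv/kg) per interval per animal. Each dog was its own control, using the hour before dosing.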

[2] = system: Mus musculus; test: The diuretic activity of compound was measured after oral administration in saline loaded mice at 4 mg/kg after 5h.; format: functional, Urine
Procedure, shortened: (§2)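 Mice were dosed orally with drug in 1% saline at 10 mL/kg, at 4 or 64 mg/kg, alongside a vehicle control. There were 10 mice per group, housed 5 per metabolic cage. Pooled urine was analysed for sodium by flame photometry and expressed as mean mequiv/kg/5 h.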

[3] = system: Mus musculus; test: The diuretic activity of compound was measured after oral administration in saline loaded mice at 64 mg/kg after 5h.; format: functional, Urine; procedure, shortened: as §2
[4] = system: Canis familiaris; test: The diuretic activity of compound was measured after oral administration in conscious water loaded dogs at 5 mg/kg after 4 hr; Micro equiv of Na+/kg; format: functional, Canis lupus familiaris, Urine; procedure, shortened: as §1
[5] = system: Canis familiaris; test: The diuretic activity of compound was measured after oral administration in conscious water loaded dogs at 5 mg/kg after 5h; Micro equiv of Na+/kg; format: functional, Canis lupus familiaris, Urine; procedure, shortened: as §1
[6] = system: Canis familiaris; test: The diuretic activity of compound was measured after oral administration in conscious water loaded dogs at 5 mg/kg after 6 h; Micro equiv of Na+/kg; format: functional, Canis lupus familiaris, Urine; procedure, shortened: as §1
[7] = system: Canis familiaris; test: The diuretic activity of compound was measured after oral administration in conscious water loaded dogs at 5 mg/kg after 7h; Micro equiv of Na+/kg; format: functional, Canis lupus familiaris, Urine; procedure, shortened: as §1
[8] = system: Canis familiaris; test: The diuretic activity of compound was measured after oral administration in conscious water loaded dogs at 5 mg/kg after 1 hr; Micro equiv of Na+/kg; format: functional, Canis lupus familiaris, Urine; procedure, shortened: as §1
[9] = system: Canis familiaris; test: The diuretic activity of compound was measured after oral administration in conscious water loaded dogs at 5 mg/kg after 2 hr; Micro equiv of Na+/kg; format: functional, Canis lupus familiaris, Urine; procedure, shortened: as §1
[10] = system: Canis familiaris; test: The diuretic activity of compound was measured after oral administration in conscious water loaded dogs at 5 mg/kg after 3 hr; Micro equiv of Na+/kg; format: functional, Canis lupus familiaris, Urine; procedure, shortened: as §1
[11] = system: Mus musculus; test: The diuretic activity was measured after oral administration in saline loaded mice at 4 mg/kg after 5 hr; format: functional, Urine; procedure, shortened: as §2
[12] = system: Mus musculus; test: The diuretic activity was measured after oral administration in saline loaded mice at 64 mg/kg after 5 hr; format: functional, Urine; procedure, shortened: as §2
[13] = system: Mus musculus; test: The diuretic activity of compound was measured after oral administration in saline loaded mice at 8 mg/kg after 5h; micro equiv of Na+/kg; format: functional, Urine
[14] = system: Canis familiaris; test: Diuretic activity was measured after oral administration in conscious water loaded dogs at 5 mg/kg after 1 hr; format: functional, Canis lupus familiaris, Urine; procedure, shortened: as §1
[15] = system: Canis familiaris; test: Diuretic activity was measured after oral administration in conscious water loaded dogs at 10 mg/kg after 2 hr

SMILES | Oral diuretic activity [1] | Oral diuretic activity [11] | Oral diuretic activity [12] | other results
O=C(O)COc1ccc2c(-c3cccc[n+]3[O-])noc2c1Cl | 116.6 u equiv of [Na+] kg-1 hr-1 | – | – | Oral diuretic activity [2]: 0.5 m equiv [Na+] 5hr-1kg-1; Oral diuretic activity [3]: 1 m equiv [Na+] 5hr-1kg-1
O=C(O)COc1ccc2c(-c3c(F)cccc3F)noc2c1Cl | 1081.4 u equiv of [Na+] kg-1 hr-1 | 5.3 m equiv [Na+] 5hr-1kg-1 | 10.4 m equiv [Na+] 5hr-1kg-1 | Oral diuretic activity [4]: 431.8 u equiv of [Na+] kg-1; Oral diuretic activity [5]: 397 u equiv of [Na+] kg-1; Oral diuretic activity [6]: 342.6 u equiv of [Na+] kg-1; Oral diuretic activity [7]: 190 u equiv of [Na+] kg-1; Oral diuretic activity [8]: 108.4 u equiv of [Na+] kg-1; Oral diuretic activity [9]: 98.9 u equiv of [Na+] kg-1; Oral diuretic activity [10]: 257.2 u equiv of [Na+] kg-1
Cc1c(OCC(=O)O)ccc2c(-c3ccccc3F)noc12 | 478.9 u equiv of [Na+] kg-1 hr-1 | – | 7.24 m equiv [Na+] 5hr-1kg-1 | Oral diuretic activity [13]: 1.86 m equiv [Na+] 5hr-1kg-1
NS(=O)(=O)c1cc(C(=O)O)c(NCc2ccco2)cc1Cl [FUROSEMIDE] | – | 1.93 m equiv [Na+] 5hr-1kg-1 | 7.96 m equiv [Na+] 5hr-1kg-1 | Oral diuretic activity [4]: 333.9 u equiv of [Na+] kg-1; Oral diuretic activity [5]: 144.1 u equiv of [Na+] kg-1; Oral diuretic activity [6]: 40.4 u equiv of [Na+] kg-1; Oral diuretic activity [14]: 1311.5 u equiv of [Na+] kg-1 hr-1; Oral diuretic activity [8]: 1207 u equiv of [Na+] kg-1; Oral diuretic activity [9]: 1311.5 u equiv of [Na+] kg-1; Oral diuretic activity [10]: 763.6 u equiv of [Na+] kg-1
O=C(O)COc1ccc2c(-c3ccccc3F)noc2c1Br [BROCRINAT] | 1970.7 u equiv of [Na+] kg-1 hr-1 | 1.02 m equiv [Na+] 5hr-1kg-1 | 11.53 m equiv [Na+] 5hr-1kg-1 | Oral diuretic activity [4]: 869 u equiv of [Na+] kg-1; Oral diuretic activity [5]: 503.3 u equiv of [Na+] kg-1; Oral diuretic activity [8]: 106.8 u equiv of [Na+] kg-1; Oral diuretic activity [9]: 1083 u equiv of [Na+] kg-1; Oral diuretic activity [10]: 1182.6 u equiv of [Na+] kg-1
CC1(c2ccccc2)Cc2cc(OCC(=O)O)c(Cl)c(Cl)c2C1=O (configuration not stated) [INDACRINONE] | – | 2.1 m equiv [Na+] 5hr-1kg-1 | 7.6 m equiv [Na+] 5hr-1kg-1 | Oral diuretic activity [15]: 1141.4 u equiv of [Na+] kg-1 hr-1
C=C(CC)C(=O)c1ccc(OCC(=O)O)c(Cl)c1Cl [ETHACRYNIC ACID] | 703 µequiv [Na+] kg-1 hr-1 | – | – | Oral diuretic activity [2]: 1.09 m equiv [Na+] 5hr-1kg-1; Oral diuretic activity [3]: 4.14 m equiv [Na+] 5hr-1kg-1
Cc1ccccc1-c1noc2c(Cl)c(OCC(=O)O)ccc12 | 66.9 u equiv of [Na+] kg-1 hr-1 | 0.02 m equiv [Na+] 5hr-1kg-1 | 1.76 m equiv [Na+] 5hr-1kg-1 | –
O=C(O)COc1ccc2c(-c3cccc(F)c3)noc2c1Cl | 50.6 u equiv of [Na+] kg-1 hr-1 | 0.75 m equiv [Na+] 5hr-1kg-1 | 0.81 m equiv [Na+] 5hr-1kg-1 | –
O=C(O)COc1ccc(C(=O)c2cccs2)c(Cl)c1Cl [TICRYNAFEN] | 302.3 u equiv of [Na+] kg-1 hr-1 | 1.11 m equiv [Na+] 5hr-1kg-1 | 3.31 m equiv [Na+] 5hr-1kg-1 | Oral diuretic activity [4]: 77.4 u equiv of [Na+] kg-1; Oral diuretic activity [5]: 36.5 u equiv of [Na+] kg-1; Oral diuretic activity [7]: 21.2 u equiv of [Na+] kg-1; Oral diuretic activity [8]: 127.5 u equiv of [Na+] kg-1
O=C(O)COc1ccc2c(-c3cccs3)noc2c1Cl | 77.5 u equiv of [Na+] kg-1 hr-1 | 0.4 m equiv [Na+] 5hr-1kg-1 | 1 m equiv [Na+] 5hr-1kg-1 | –
Cc1ccc(-c2noc3c(Cl)c(OCC(=O)O)ccc23)o1 | 37.4 u equiv of [Na+] kg-1 hr-1 | 0.3 m equiv [Na+] 5hr-1kg-1 | 1.5 m equiv [Na+] 5hr-1kg-1 | –
O=C(O)COc1ccc2c(-c3ccc4ccccc4c3)noc2c1Cl | 53.3 u equiv of [Na+] kg-1 hr-1 | 1.2 m equiv [Na+] 5hr-1kg-1 | 1.1 m equiv [Na+] 5hr-1kg-1 | –
O=C(O)CSc1ccc2c(-c3ccccc3F)noc2c1Cl | 328.4 u equiv of [Na+] kg-1 hr-1 | 1.37 m equiv [Na+] 5hr-1kg-1 | 4.67 m equiv [Na+] 5hr-1kg-1 | –
O=C(O)COc1ccc2c(-c3ccc(F)cc3)noc2c1Cl | 178.7 u equiv of [Na+] kg-1 hr-1 | 0.4 m equiv [Na+] 5hr-1kg-1 | 0.4 m equiv [Na+] 5hr-1kg-1 | –
O=C(O)COc1ccc2c(-c3ccc(Cl)c(Cl)c3)noc2c1Cl | 101.6 u equiv of [Na+] kg-1 hr-1 | 0.6 m equiv [Na+] 5hr-1kg-1 | 0.1 m equiv [Na+] 5hr-1kg-1 | –
O=C(O)COc1ccc2c(-c3ccccc3)noc2c1Cl | 47.5 u equiv of [Na+] kg-1 hr-1 | 0.8 m equiv [Na+] 5hr-1kg-1 | 1.7 m equiv [Na+] 5hr-1kg-1 | –
O=C(O)COc1ccc2c(-c3ccc(Cl)cc3)noc2c1Cl | 41.2 u equiv of [Na+] kg-1 hr-1 | 0.5 m equiv [Na+] 5hr-1kg-1 | 0.5 m equiv [Na+] 5hr-1kg-1 | –
O=C(O)COc1ccc2c(-c3ccccn3)noc2c1Cl | 61.2 u equiv of [Na+] kg-1 hr-1 | 0.5 m equiv [Na+] 5hr-1kg-1 | 1 m equiv [Na+] 5hr-1kg-1 | –
O=C(O)COc1ccc2c(-c3ccoc3)noc2c1Cl | 293 u equiv of [Na+] kg-1 hr-1 | 0.6 m equiv [Na+] 5hr-1kg-1 | 2.1 m equiv [Na+] 5hr-1kg-1 | –
O=C(O)COc1ccc2c(-c3ccccc3F)noc2c1Cl | 1267.5 u equiv of [Na+] kg-1 hr-1 | 3.5 m equiv [Na+] 5hr-1kg-1 | 10 m equiv [Na+] 5hr-1kg-1 | Oral diuretic activity [4]: 503.7 u equiv of [Na+] kg-1; Oral diuretic activity [5]: 458.2 u equiv of [Na+] kg-1; Oral diuretic activity [6]: 241.7 u equiv of [Na+] kg-1; Oral diuretic activity [7]: 146.2 u equiv of [Na+] kg-1; Oral diuretic activity [8]: 48.6 u equiv of [Na+] kg-1; Oral diuretic activity [9]: 499.4 u equiv of [Na+] kg-1; Oral diuretic activity [10]: 727 u equiv of [Na+] kg-1
